Data: ChEMBL document CHEMBL1828500, “Synthesis and biological evaluation of dihydroindeno and indeno [1,2-e] [1,2,4]triazolo [3,4-b] [1,3,4]thiadiazines as antimicrobial agents” (2011)
Converted amounts (≈) assume the structure as drawn. The source made the active and inactive calls. No cut-off for these calls is given here.

Legend:
Type in all cases: functional
[1] = test system: Aspergillus niger; experiment: Antifungal activity against Aspergillus niger assessed as inhibition of mycelial growth at 4 mg/ml after 7 days; settings: 168 h, read-out: GI
Summary of the method: (§1)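 Poisoned food method. Molds grown on Sabouraud dextrose agar at 25 °C for 7 days to provide inocula. Molten SDA (45 °C) dosed with compound at 4.0 mg/mL in DMSO, then solidified. 8 mm fungal plugs from colony margins placed centrally. Incubated 25 °C for 7 days, in triplicate. % mycelial growth inhibition calculated from colony diameters versus DMSO control. Fluconazole served as positive control.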

[2] = test system: Aspergillus flavus; experiment: Antifungal activity against Aspergillus flavus assessed as inhibition of mycelial growth at 4 mg/ml after 7 days; settings: 168 h, read-out: GI; summary of the method: as §1
[3] = test system: Staphylococcus aureus; experiment: Antibacterial activity against Staphylococcus aureus MTCC 96 after 24 hrs by agar well diffusion method; settings: MTCC 96, 24 h
Summary of the method: (§2)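 MIC by modified agar well diffusion. Two-fold serial dilutions (DMSO stock diluted in sterile distilled water), range 256 to 0.5, placed in wells in triplicate. Agar was pre-seeded with 100 standardized inoculum at 10⁶ cfu/mL. Incubated aerobically at 37 °C for 24 h. MIC taken as lowest concentration giving a clear zone, i.e. complete growth inhibition.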

[4] = test system: Penicillium sp.; experiment: Antifungal activity against Penicillium sp. assessed as inhibition of mycelial growth at 4 mg/ml after 7 days; settings: 168 h, read-out: GI; summary of the method: as §1
[5] = test system: Bacillus subtilis; experiment: Antibacterial activity against Bacillus subtilis MTCC 121 at 2 mg/ml after 24 hrs by agar well diffusion method; settings: MTCC 121, 24 h, read-out: DIZ
Summary of the method: (§3)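 Cultures adjusted to 0.5 McFarland and left 15 min on agar for adsorption. 8 mm wells bored and loaded with compound at 2.0 mg/mL in DMSO. Incubated 37 °C for 24 h. Growth-inhibition zone diameter (mm) read with a zone scale and reported as the average. DMSO served as negative control and ciprofloxacin as positive control.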

[6] = test system: Pseudomonas aeruginosa; experiment: Antibacterial activity against Pseudomonas aeruginosa MTCC 741 at 2 mg/ml after 24 hrs by agar well diffusion method; settings: for zone of inhibition at 2000 µg/mL: MTCC 741, 24 h, read-out: DIZ; summary of the method: as §3
[7] = test system: Escherichia coli; experiment: Antibacterial activity against Escherichia coli MTCC 1652 at 2 mg/ml after 24 hrs by agar well diffusion method; settings: for zone of inhibition at 2000 µg/mL: MTCC 1652, 24 h, read-out: DIZ; summary of the method: as §3
[8] = test system: Staphylococcus aureus; experiment: Antibacterial activity against Staphylococcus aureus MTCC 96 at 2 mg/ml after 24 hrs by agar well diffusion method; settings: MTCC 96, 24 h, read-out: DIZ; summary of the method: as §3
[9] = test system: Pseudomonas aeruginosa; experiment: Antibacterial activity against Pseudomonas aeruginosa MTCC 741 after 24 hrs by agar well diffusion method; settings: MTCC 741, 24 h; summary of the method: as §2
[10] = test system: Bacillus subtilis; experiment: Antibacterial activity against Bacillus subtilis MTCC 121 after 24 hrs by agar well diffusion method; settings: MTCC 121, 24 h; summary of the method: as §2
[11] = test system: Escherichia coli; experiment: Antibacterial activity against Escherichia coli MTCC 1652 after 24 hrs by agar well diffusion method; settings: MTCC 1652, 24 h; summary of the method: as §2

SMILES	inhibition of growth at 4000 µg/mL [1]	inhibition of growth at 4000 µg/mL [2]	MIC [3]	inhibition of growth at 4000 µg/mL [4]	zone of inhibition at 2000 µg/mL [5]	zone of inhibition at 2000 µg/mL [6]	zone of inhibition at 2000 µg/mL [7]	zone of inhibition at 2000 µg/mL [8]	MIC [9]	MIC [10]	MIC [11]	diameter of the inhibition zone (DIZ) [6]	diameter of the inhibition zone (DIZ) [7]
CCCc1nnc2n1N=C1c3ccccc3CC1S2 (configuration not stated)	55.5%	52.5%	8 µg/mL (≈ 29.6 µM)	53.3%	25 mm	18.6 mm	19.3 mm	27.3 mm	64 µg/mL (≈ 237 µM)	16 µg/mL (≈ 59.2 µM)	64 µg/mL (≈ 237 µM)	–	–
O=C(O)c1cn(C2CC2)c2cc(N3CCNCC3)c(F)cc2c1=O [CIPROFLOXACIN]	–	–	5 µg/mL (≈ 15.1 µM)	–	24 mm	22 mm	–	26.6 mm	5 µg/mL (≈ 15.1 µM)	5 µg/mL (≈ 15.1 µM)	5 µg/mL (≈ 15.1 µM)	–	–
CC(C)c1nnc2sc3cc4ccccc4c-3nn12	48.8%	50%	128 µg/mL (≈ 477 µM)	44.4%	17.3 mm	–	–	15.6 mm	–	128 µg/mL (≈ 477 µM)	–	inactive	inactive
CCc1nnc2n1N=C1c3cccc(C)c3CC1S2 (configuration not stated)	64.4%	63.3%	8 µg/mL (≈ 29.6 µM)	65.5%	28 mm	19.3 mm	21 mm	26.6 mm	32 µg/mL (≈ 118 µM)	4 µg/mL (≈ 14.8 µM)	32 µg/mL (≈ 118 µM)	–	–
c1ccc2c(c1)CC1Sc3nncn3N=C21 (configuration not stated)	51.1%	52.5%	128 µg/mL (≈ 561 µM)	51.1%	17.6 mm	–	–	15.3 mm	–	128 µg/mL (≈ 561 µM)	–	inactive	inactive
CCc1nnc2sc3cc4c(C)cccc4c-3nn12	65.5%	62.5%	32 µg/mL (≈ 119 µM)	63.3%	23 mm	17.3 mm	19.3 mm	21.6 mm	64 µg/mL (≈ 238 µM)	32 µg/mL (≈ 119 µM)	64 µg/mL (≈ 238 µM)	–	–
CCc1nnc2sc3cc4ccccc4c-3nn12	48.8%	45.5%	128 µg/mL (≈ 503 µM)	50%	17.6 mm	–	–	16.3 mm	–	128 µg/mL (≈ 503 µM)	–	inactive	inactive
Cc1nnc2sc3cc4ccccc4c-3nn12	50%	48.8%	256 µg/mL (≈ 1070 µM)	52.5%	15.3 mm	–	–	14.6 mm	–	256 µg/mL (≈ 1070 µM)	–	inactive	inactive
c1ccc(-c2nnc3n2N=C2c4ccccc4CC2S3)cc1 (configuration not stated)	51.1%	48.8%	64 µg/mL (≈ 210 µM)	50%	16.3 mm	14.6 mm	18.3 mm	20.6 mm	256 µg/mL (≈ 841 µM)	128 µg/mL (≈ 421 µM)	64 µg/mL (≈ 210 µM)	–	–
CC(C)c1nnc2n1N=C1c3ccccc3CC1S2 (configuration not stated)	53.3%	51.1%	4 µg/mL (≈ 14.8 µM)	51.1%	24.6 mm	19.3 mm	20.6 mm	28.6 mm	32 µg/mL (≈ 118 µM)	16 µg/mL (≈ 59.2 µM)	64 µg/mL (≈ 237 µM)	–	–
CCCc1nnc2n1N=C1c3cccc(C)c3CC1S2 (configuration not stated)	58.8%	55.5%	16 µg/mL (≈ 56.3 µM)	61.1%	21.6 mm	17.6 mm	19.3 mm	25.3 mm	64 µg/mL (≈ 225 µM)	32 µg/mL (≈ 113 µM)	64 µg/mL (≈ 225 µM)	–	–
Cc1cccc2c3nn4c(C)nnc4sc-3cc12	53.3%	50%	64 µg/mL (≈ 252 µM)	51.1%	18.6 mm	15.6 mm	18.6 mm	20.3 mm	128 µg/mL (≈ 503 µM)	64 µg/mL (≈ 252 µM)	64 µg/mL (≈ 252 µM)	–	–
c1ccc2c3nn4cnnc4sc-3cc2c1	53.3%	50%	256 µg/mL (≈ 1130 µM)	51.1%	16 mm	–	–	14.3 mm	–	128 µg/mL (≈ 566 µM)	–	inactive	inactive
CCCc1nnc2sc3cc4c(C)cccc4c-3nn12	68.8%	65.5%	128 µg/mL (≈ 453 µM)	65.5%	18.6 mm	14.3 mm	15.6 mm	16.3 mm	256 µg/mL (≈ 907 µM)	64 µg/mL (≈ 227 µM)	128 µg/mL (≈ 453 µM)	–	–
Cc1cccc2c3nn4c(-c5ccccc5)nnc4sc-3cc12	55.5%	51.1%	64 µg/mL (≈ 202 µM)	48.8%	22.6 mm	15.3 mm	15.6 mm	18.6 mm	128 µg/mL (≈ 405 µM)	32 µg/mL (≈ 101 µM)	128 µg/mL (≈ 405 µM)	–	–
Cc1cccc2c1CC1Sc3nncn3N=C21 (configuration not stated)	63.3%	65.5%	8 µg/mL (≈ 33 µM)	62.5%	30.6 mm	20.3 mm	22.3 mm	26.3 mm	32 µg/mL (≈ 132 µM)	2 µg/mL (≈ 8.25 µM)	32 µg/mL (≈ 132 µM)	–	–
Cc1cccc2c1CC1Sc3nnc(C)n3N=C21 (configuration not stated)	67.7%	68.8%	8 µg/mL (≈ 31.2 µM)	67.7%	31.3 mm	18.6 mm	20.6 mm	27.6 mm	64 µg/mL (≈ 250 µM)	2 µg/mL (≈ 7.8 µM)	64 µg/mL (≈ 250 µM)	–	–
Cc1cccc2c1CC1Sc3nnc(C(C)C)n3N=C21 (configuration not stated)	63.3%	61.1%	4 µg/mL (≈ 14.1 µM)	65.5%	27 mm	20.3 mm	21.6 mm	28.6 mm	32 µg/mL (≈ 113 µM)	8 µg/mL (≈ 28.1 µM)	32 µg/mL (≈ 113 µM)	–	–
Cc1cccc2c3nn4cnnc4sc-3cc12	71.1%	68.8%	16 µg/mL (≈ 66.6 µM)	66.6%	28.6 mm	18.3 mm	20.6 mm	25.3 mm	128 µg/mL (≈ 533 µM)	4 µg/mL (≈ 16.6 µM)	64 µg/mL (≈ 266 µM)	–	–
c1ccc(-c2nnc3sc4cc5ccccc5c-4nn23)cc1	45.5%	48.8%	256 µg/mL (≈ 847 µM)	51.1%	15 mm	–	–	14.6 mm	–	256 µg/mL (≈ 847 µM)	–	inactive	inactive
CCCc1nnc2sc3cc4ccccc4c-3nn12	51.1%	48.8%	16 µg/mL (≈ 59.6 µM)	47.7%	24.3 mm	16.3 mm	18.6 mm	25.6 mm	128 µg/mL (≈ 477 µM)	16 µg/mL (≈ 59.6 µM)	64 µg/mL (≈ 238 µM)	–	–
OC(Cn1cncn1)(Cn1cncn1)c1ccc(F)cc1F [FLUCONAZOLE]	81.1%	77.7%	–	83.3%	–	–	–	–	–	–	–	–	–
Cc1nnc2n1N=C1c3ccccc3CC1S2 (configuration not stated)	53.3%	51.1%	256 µg/mL (≈ 1060 µM)	55.5%	16.3 mm	–	–	14.6 mm	–	128 µg/mL (≈ 528 µM)	–	inactive	inactive
